# RGS4 block = inhibitors of human RGS4. P49798. HEK293 M3R/RGS4 inducible, Fluo-4 calcium flux; hits give high values; triggered by carbachol at its EC20. B-score at 10 µM. 310,000 tested, 0.45% active. AID 463165;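 active = B-score, a plate-corrected calcium signal, over three deviations above library mean, with baseline fluorescence within five deviations of library mean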;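 also: RGS4 expression induced by doxycycline in cells with stable M3 receptor; B-score is computed from the integrated fluorescence ratio over baseline after carbachol; higher B-score means a larger calcium signal and so more RGS4 inhibition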
# Target sequence (P49798 whole entry, looked up): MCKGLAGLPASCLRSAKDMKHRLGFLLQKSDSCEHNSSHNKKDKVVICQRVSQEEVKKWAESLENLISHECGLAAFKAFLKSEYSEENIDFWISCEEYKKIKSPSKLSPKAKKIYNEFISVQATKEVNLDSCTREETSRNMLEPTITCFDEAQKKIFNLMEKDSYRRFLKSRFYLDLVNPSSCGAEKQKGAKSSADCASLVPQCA
# MrgX1 ag = agonists of human MrgX1 receptor; MrgX1-HEK293 cells, Fluo-4 calcium fluorescence, agonist mode; hits give high values; AID 588627; 310,000 tested, 0.44% active; B-score at 10 µM;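 active = calcium response B-score plate-corrected fluorescence ratio at least 3 library SD, with starting fluorescence B-score inside 5 SD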
# Target sequence (Q96LB2 whole entry, looked up): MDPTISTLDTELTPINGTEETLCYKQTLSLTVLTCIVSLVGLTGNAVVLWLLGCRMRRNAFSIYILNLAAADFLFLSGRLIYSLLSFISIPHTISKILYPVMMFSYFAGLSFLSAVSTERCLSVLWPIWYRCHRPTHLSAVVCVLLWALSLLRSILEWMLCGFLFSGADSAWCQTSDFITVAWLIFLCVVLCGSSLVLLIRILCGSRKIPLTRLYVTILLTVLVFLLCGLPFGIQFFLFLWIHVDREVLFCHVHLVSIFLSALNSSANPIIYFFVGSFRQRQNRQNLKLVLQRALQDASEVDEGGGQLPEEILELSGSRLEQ
#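 Test system: HEK293 cells stably expressing human MrgX1 receptor; Input: fifteen thousand cells per well; Dosing: compound delivered in addition one of three; Schedule: overnight seeding, then 1 h dark dye loading; Technique: Fluo-4 NW calcium fluorescence; Measure: B-scored fluorescence response ratio; Controls: positive and negative controls per plate.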
# MrgX1 antag = antagonists of human MrgX1 receptor; 310,000 tested, 1.3% active; Q96LB2; MRGX1-HEK293 calcium flux, Fluo-4, BAM8-22 antagonism; hits give low values; B-score at 10 µM;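 active = calcium-response B-score plate-corrected more than 3 library SD below zero, starting fluorescence within 5 deviations, no agonist response on first addition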;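 also: peak minus trough fluorescence over baseline after final BAM8-22 challenge near maximal dose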
# MrgX1 allo act = human MrgX1 positive allosteric modulation, primary screen; Q96LB2; MrgX1-HEK293, Fluo-4 calcium flux, FDSS; hits give high values; B-score at 10 µM; 310,000 tested, 0.63% active; AID 588675;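 active = plate-corrected calcium response at least 3 library SD above typical, normal starting fluorescence, not activating the receptor alone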;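 also: compound read alongside a low EC10 to EC30 dose of BAM8-22 agonist; peak minus trough fluorescence over baseline measured at the second addition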
# RGS4 pot = RGS4 potentiation or activation | B-score at 10 µM | 310,000 tested, 0.92% active | AID 463111 | HEK293 M3R/inducible RGS4, carbachol calcium flux Fluo4; hits give low values;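 active = B-score of the integrated calcium signal more than 4 SD below the library mean, with starting fluorescence not abnormally high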;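 also: negative B-score means reduced calcium response which marks RGS4 activation or potentiation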
#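 Material: M3R-expressing HEK293 line, RGS4 induced by doxycycline | Schedule: Overnight RGS4 induction, 30 min dye load 37 °C, 20 min compound RT | Measured by: Fluo4 fluorescence kinetic imaging of calcium | Read-out: Integrated calcium ratio converted to B score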
# MrgX1 antag conf = reconfirmed antagonist of human MrgX1 receptor signaling; shares compounds with MrgX1 antag; MrgX1-HEK293, BAM8-22 calcium flux, Fluo-4; hits give low values; remaining BAM8-22 calcium response % of control (hits give low values), % at 10 µM; 2,300 tested, 19% active;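 active = remaining agonist calcium response no higher than 100% minus 3 SD of agonist-only control wells, with starting fluorescence near control levels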;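 also: agonist BAM8-22 given at a near maximal EC90 to ECmax level; peak minus minimum fluorescence divided by baseline after agonist addition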
# HEK293 Ca flux = activity in parental HEK293 cells lacking MrgX1. shares compounds with MrgX1 antag. Fluo-4 calcium fluorescence, FDSS. fluorescence ratio F(max-min)/F0 at 10 µM. 4,000 tested, 2% active. AID 624111;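 active = duplicate-averaged calcium fluorescence ratio at least three times the standard deviation of buffer wells, a nonspecific response in parental cells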
# HEK293 Ca counter = counter-screen for MrgX1 allosteric activators: effect in parental HEK293 cells; parental HEK293 calcium flux, Fluo-4 fluorescence ratio; hits give high values; shares compounds with MrgX1 antag; 4,000 tested, 0.4% active; AID 624114; fluorescence ratio F(max-min)/F0 at 10 µM;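 active = calcium fluorescence ratio, averaged over duplicates, at least 3 SD of the buffer-well ratio, meaning a nonspecific response in receptor-free cells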;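 also: untransfected parental HEK293 lacking MrgX1 used as counterscreen for MrgX1 allosteric activators; fluorescence change taken during the second addition on a kinetic imager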
# HEK293 Ca cntr2 = MrgX1 activator counter-screen hit in parental HEK293 cells; shares compounds with MrgX1 antag; Fluo-4 calcium fluorescence (FDSS); hits give high values; fluorescence ratio F(max-min)/F0 at 10 µM; 4,000 tested, 8.7% active; AID 624115;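 active = calcium fluorescence ratio at least three times the spread of buffer wells, meaning a non-specific response in parental cells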
# An asterisk follows results filed as active; i = inactive; . = not tested or not shown; ! = a repeat was not active. This is a sample that favours compounds with a hit; in the whole collection about 3.5% have one here.
SMILES,RGS4 block,MrgX1 ag,MrgX1 antag,MrgX1 allo act,RGS4 pot,MrgX1 antag conf,HEK293 Ca flux,HEK293 Ca counter,HEK293 Ca cntr2
COc1cccc(-n2c(/C=C/c3ccc(O)c(O)c3)nc3ccccc3c2=O)c1,i,i,-5.7*,i,i,i,i,i,i
Cc1cc(C)nc(NS(=O)(=O)c2ccc(N=Cc3c(O)n(C)c(=O)n(C)c3=O)cc2)n1,i,i,i,i,i,.,.,.,.
Cc1nonc1OCCNCCNc1ccc([N+](=O)[O-])c2cccnc12,i,i,i,i,i,.,.,.,.
CCCCn1c(O)c(C(C)=NCc2cc(OC)cc(OC)c2)c(=O)[nH]c1=O,i,i,-6.8*,i,i,i,i,i,i
COc1ccccc1CN1CCN(Cc2ccc(Cl)cc2)CC1,i,i,-5.3*,i,i,i,i,i,i
CCOC(=O)C1SC2(C(F)(F)F)CC1(O)c1c(C)cc(C)nc1O2 (stereo unspecified),i,i,-7.8*,i,i,i,i,i,i
N#CCP(=S)(c1ccccc1)c1ccccc1,i,i,i,i,i,.,.,.,.
COc1cc(N2C(=O)CC(=O)NC2=O)cc(OC)c1OC,i,i,-5.1*,i,i,82%*,i,i,i
ClC1C(Cl)C(Cl)C(Cl)C(Cl)C1Cl (stereo unspecified),.,i,-6.9*!,i,.,i,i,i,i
COC(=O)C1=C(c2ccc(S(C)(=O)=O)cc2)C[C@@H]2CC[C@H]1N2C(=O)NCC1CC1,i,i,-9.4*,i,i,i,i,i,i
CN1C(=O)C(=Cc2coc3ccccc3c2=O)C(=O)N(C)C1=O,i,i,i,i,i,.,.,.,.
C=C(C=O)CC1CC(O)[C@]2(C)OC3C[C@@H]4OC5C[C@]6(C)O[C@]7(C)CCC8OC9C[C@]%10(C)OC(/C(C)=C\CO)C(O)CC%10OC9CC(C)C8OC7CC6O[C@]5(C)C/C=C\C4OC3CC2O1 (stereo partly specified),.,i,i,i,.,.,.,.,.
CC(C)CC1C(C#N)=C(N)Oc2c1c(=O)oc1ccccc21 (stereo unspecified),i,i,-6.3*,i,i,i,i,i,i
CCc1ccccc1NC(=O)CNCc1ccccc1,i,i,i,i,i,.,.,.,.
Cc1sc2ncnc(N3CCC(C(=O)Nc4ccc(C#N)c(Cl)c4)CC3)c2c1C,i,i,-5.8*,i,i,i,i,i,i
O=C(COc1ccccc1)N1CCN(C2CC3CCC2C3)CC1 (stereo unspecified),i,i,i,i,i,.,.,.,.
COc1ccc(C(=O)c2nc3ccccc3n2C(C)C)cc1OC,i,i,i,i,i,.,.,.,.
N=C1C(c2ccccc2)=C(O)CN1Cc1ccco1,i,i,-5.7*,i,i,i,i,i,i
S=P(NC1CCCCC1)(N1CC1)N1CC1,i,i,i,i,i,.,.,.,.
CC[n+]1c(/C=C/C=C/c2ccc(N(C)C)cc2)sc2ccccc21,i,i,i,i,i,.,.,.,.
Cc1cccn2c(=O)c3cc(C(=O)N4CCC5(CC4)OCCO5)n(C)c3nc12,i,i,-4.7*,i,i,i,i,i,i
Cc1c(C(=O)N2CCC3(CC2)OCCO3)oc2ccc(S(=O)(=O)N3CCOCC3)cc12,i,i,-4.5*,i,i,i,i,i,i
C[C@H]1C(=O)O[C@@H]2CCN3CC=C(COC(=O)[C@](C)(O)[C@]1(C)O)[C@H]23,.,i,i,i,.,.,.,.,.
COc1ccccc1-n1c(-c2ccoc2)nc2ccccc2c1=O,i,i,-4.7*,i,i,i,i,i,i

# Bioassay records (PubChem BioAssay)
